Data on 19 compounds can be found in ChEMBL document CHEMBL3867450, “Synthesis of Natural Acylphloroglucinol-Based Antifungal Compounds against Cryptococcus Species” (J Nat Prod, 2016).

As a reminder, the MIC is the lowest concentration found to suppress growth. The term IC50 denotes the concentration needed to halve the response being measured.

In brackets after ≈: the same amount, converted by molar mass.

Series [1] concerns Cryptococcus neoformans. Description: Antifungal activity against Cryptococcus neoformans H99 assessed as growth inhibition measured after 72 hrs by CLSI method. Particulars: var grubii H99 . The series is classed as functional. The gist of the method:
(§1)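 Susceptibility testing by a modified CLSI (formerly NCCLS) method against C. neoformans ATCC 90113, C. neoformans H99 (from Duke University) or C. gattii ATCC 32609. The top test concentration was 20 μg/mL. MIC is the lowest concentration allowing no detectable growth. IC50 is the concentration giving 50% growth inhibition.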

Series [2] has as its system Cryptococcus bacillisporus. Kind of series: Antifungal activity against Cryptococcus gattii ATCC 32609 assessed as growth inhibition measured after 72 hrs by CLSI method. Particulars: ATCC 32609, 72 h. Type of series: functional. In short, it runs like this: as §1
A short description of series [3]: Selectivity index, ratio of IC50 for African green monkey Vero cells to MIC for Cryptococcus neoformans ATCC 90113. Particulars: read-out: Selectivity Index. Type of series: toxicity, cell-based. In short, it runs like this: (§2)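 Selectivity index is the mammalian-cell IC50 (neutral red assay, Vero or LLC-PK1) divided by the MIC against C. neoformans ATCC 90113 (modified CLSI method).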

Series [4] is described as follows: Cytotoxicity against pig LLC-PK1 cells assessed as reduction in viable cells measured after 48 hrs by neutral red dye-based method. The series is classed as toxicity, cell-based. Particulars: pig (Sus scrofa). In short, it runs like this: (§3)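 Vero (African green monkey kidney […]) and LLC-PK1 (pig kidney epithelial) cells were scored for viability by neutral red uptake. The top test concentration was 50 μg/mL. IC50 is the concentration causing 50% growth inhibition of the mammalian cells.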

The nature of series [5]: Selectivity index, ratio of IC50 for pig LLC-PK1 cells to MIC for Cryptococcus neoformans ATCC 90113. Type of series: toxicity, cell-based. Particulars: read-out: Selectivity Index. In short, it runs like this: as §2
The nature of series [6]: Cytotoxicity against African green monkey Vero cells assessed as reduction in viable cells measured after 48 hrs by neutral red dye-based method. Type of series: toxicity, cell-based. Particulars: African green monkey (Chlorocebus sabaeus). In short, it runs like this: as §3
Series [7] can be described thus: Antifungal activity against Cryptococcus neoformans ATCC 90113 assessed as growth inhibition measured after 72 hrs by CLSI method. The series is classed as functional. In short, it runs like this: as §1
A short description of series [8]: Antifungal activity against Cryptococcus neoformans ATCC 90113 assessed as growth inhibition at 20 ug/ml measured after 72 hrs by CLSI method. The series is classed as functional. The gist of the method: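 Primary screen against C. neoformans ATCC 90113 by a modified CLSI method at 20 μg/mL. Growth inhibition above 50% at this concentration was scored as active and taken to further testing.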

Regarding `CCCC(=O)c1c(O)cc(O)c(C(=O)c2ccccc2)c1O`, the MIC in series [1] was found to be 6.7 µg/mL (≈ 22.3 µM); in series [2] it was 5 µg/mL (≈ 16.6 µM); in series [7], 6.7 µg/mL (≈ 22.3 µM). The results for the selectivity ratio in series [3] and in series [5] were 2.1 and 4, respectively. Besides, the IC50 at 48 h in series [4] is 27 µg/mL (≈ 89.9 µM); in series [6], 14.3 µg/mL (≈ 47.6 µM). Also, in series [8], the growth inhibition (GI) is above 50%.
With `CC(C)C(=O)c1c(O)cc(O)c(C(=O)c2ccc(F)cc2)c1O`, the minimum inhibitory concentration (MIC) in series [1] is 11.7 µg/mL (≈ 36.8 µM); in series [2], 6.7 µg/mL (≈ 21 µM); in series [7] it was 8.3 µg/mL (≈ 26.1 µM). Further, the selectivity ratio in series [3] is 1.6; in series [5] it was 3.3. In addition, the IC50 at 48 h is 27.5 µg/mL (≈ 86.4 µM) in series [4] and 13.5 µg/mL (≈ 42.4 µM) in series [6]. The growth inhibition (GI) in series [8] was above 50%.
Take `CC(C)C(=O)c1c(O)cc(O)c(Cc2ccc([N+](=O)[O-])cc2)c1O`: the MIC in series [1] came out at 10 µg/mL (≈ 30.2 µM); in series [2] it was 5 µg/mL (≈ 15.1 µM); in series [7], 6.7 µg/mL (≈ 20.2 µM). In addition, the selectivity ratio in series [3] came out at 2.7; in series [5], 4.2. Moreover, the 50% inhibitory concentration (IC50) at 48 h turned out to be 28 µg/mL (≈ 84.5 µM) in series [4] and 18 µg/mL (≈ 54.3 µM) in series [6]. Also, in series [8], the growth inhibition (GI) was above 50%.
For `CC(C)C(=O)c1c(O)cc(O)c(Cc2c(Cl)cccc2Cl)c1O`, the minimum inhibitory concentration (MIC) in series [1] was found to be 4.2 µg/mL (≈ 11.8 µM); in series [2], 2.1 µg/mL (≈ 5.91 µM); in series [7], 1 µg/mL (≈ 2.82 µM). Also, the selectivity ratio in series [3] is 27.5; in series [5], 29.5. Also, the values for the IC50 at 48 h in series [4] and in series [6] were 29.5 µg/mL (≈ 83 µM) and 27.5 µg/mL (≈ 77.4 µM), respectively. In series [8], the growth inhibition (GI) is above 50%.
`C[C@@H]1[C@H](O)[C@@H](C)/C=C/C=C/C=C/C=C/C=C/C=C/C=C/[C@H](O[C@@H]2O[C@H](C)[C@@H](O)[C@H](N)[C@@H]2O)C[C@@H]2O[C@](O)(C[C@@H](O)C[C@@H](O)[C@H](O)CC[C@@H](O)C[C@@H](O)CC(=O)O[C@H]1C)C[C@H](O)[C@H]2C(=O)O` [AMPHOTERICIN B]: the MIC in series [1] amounted to 0.3 µg/mL (≈ 0.325 µM); in series [2] it was 0.3 µg/mL (≈ 0.325 µM); in series [7] it was 0.4 µg/mL (≈ 0.433 µM).
With `COc1ccc(C(=O)c2c(O)cc(O)c(C(=O)C(C)C)c2O)cc1`, the MIC in series [1] worked out at 10 µg/mL (≈ 30.3 µM); in series [2], 8.3 µg/mL (≈ 25.1 µM); in series [7] it was 13.3 µg/mL (≈ 40.3 µM). Further, the selectivity ratio in series [3] is 0.8; in series [5], 1.9. Further, the concentration for half-maximal inhibition (IC50) at 48 h in series [4] is 24.8 µg/mL (≈ 75.1 µM); in series [6], 10.5 µg/mL (≈ 31.8 µM). Also, in series [8], the growth inhibition (GI) is above 50%.
For the compound `CC(C)C(=O)c1c(O)cc(OCc2ccc(C(C)C)cc2)cc1O`, the growth inhibition (GI) in series [8] is below 50%.
In the case of `OC(Cn1cncn1)(Cn1cncn1)c1ccc(F)cc1F` [FLUCONAZOLE], the MIC in series [1] stood at 12.5 µg/mL (≈ 40.8 µM); in series [2], 25 µg/mL (≈ 81.6 µM); in series [7] it was 6.3 µg/mL (≈ 20.6 µM).
As to `CC(C)C(=O)c1c(O)cc(OCc2c(F)cccc2Cl)cc1O`, the growth inhibition (GI) in series [8] is below 50%.
On the same count and under the same terms, the figure for `CC(C)C(=O)c1c(O)cc(O)cc1O` is below 50%; for `CCCC(=O)c1c(O)cc(O)cc1O` it is below 50%.
For `COc1cccc2c1C(=O)c1c(O)c3c(c(O)c1C2=O)C[C@@](O)(C(=O)CO)C[C@@H]3O[C@H]1C[C@H](N)[C@H](O)[C@H](C)O1` [DOXORUBICIN], the figures for the half-inhibitory concentration (IC50) at 48 h in series [4] and in series [6] were 1.3 µg/mL (≈ 2.39 µM) and above 10 µg/mL, respectively.
As to `CCOC(=O)COc1cc(O)c(C(=O)C(C)C)c(O)c1`, in series [8], the growth inhibition (GI) was below 50%.
Still for that read-out and setting: the figure for `CCOC(=O)COc1cc(O)cc(O)c1C(=O)C(C)C` is below 50%; for `CC(C)(C)C(=O)c1c(O)cc(O)cc1O` it is below 50%; for `CC(C)C(=O)c1c(O)cc(OCC(=O)NC(C)(C)C)cc1O` it is below 50%.
In the case of `CCOC(=O)COc1cc(O)c(C(=O)C(C)C)c(OCC(=O)OCC)c1`, the growth inhibition (GI) in series [8] is below 50%.
With `CC(C)=CCc1c(O)cc(O)c(C(=O)C(C)(C)C)c1O`, in series [8], the growth inhibition (GI) was below 50%.
Same read-out and setting: the figure for `CC(C)C(=O)c1c(O)cc(O)cc1OCC(=O)NC(C)(C)C` is below 50%.
